According to PMC9909794 (ACS Omega, 2023):

What was measured:
integrin αvβ3 = settings: cited from earlier work
integrin αvβ5 = settings: cited from earlier work
[1] = system: human dermal fibroblasts (HDFs); assay: Cell adhesion assay on peptide-BSA-coated plates, HDFs; type: cell-based; settings: peptides conjugated at 0.125 μM and 1 μM; 5 × 10^3 cells/well; 1 h
Procedure, shortened: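 HDFs grown in DMEM with 10% FBS and penicillin/streptomycin, detached with 0.05% trypsin–EDTA, and suspended in 0.1% BSA/DMEM. Plates coated with Mal-BSA (10 μg/mL in water; 30 min, 37 °C), then Cys-PPP-spacer amide peptides in 100 mM HEPES pH 7 for 2 h. After 1 h adhesion, cells fixed and stained with crystal violet. Counts averaged over nine 0.77 mm2 fields; mean ± SE, three independent experiments.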

Substance | Affinity for integrin αvβ3 relative to linear RGD peptides (integrin αvβ3) | Affinity for integrin αvβ5 relative to linear RGD peptides (integrin αvβ5) | Effect of the X3 amino acid on cell adhesion activity, HDFs [1]
c(RGDf(NMe)V) [cilengitide] | much higher affinity | much higher affinity | –
CPPP-RGDNYP | – | – | negligible
CPPP-RGDNYI | – | – | negligible
